# Assay outcomes deposited in PubChem by Sanford-Burnham Center for Chemical Genomics.
# FLuc act counter – FLuc activators, initial screening, artefact control for FLuc-dependent activation tests, biochemical, ATPlite luminescence; ATPlite luciferase biochemical, 10 min; 0 = ATP-free wells, 1 = DMSO control; AID 1027, 2008; 200,000 tested, under 10 active; activation factor at 10 µM;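 active means luciferase activation factor, scaled between plate controls, of at least 2 with compound at 10 µM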
# Target sequence (P08659 whole entry, looked up): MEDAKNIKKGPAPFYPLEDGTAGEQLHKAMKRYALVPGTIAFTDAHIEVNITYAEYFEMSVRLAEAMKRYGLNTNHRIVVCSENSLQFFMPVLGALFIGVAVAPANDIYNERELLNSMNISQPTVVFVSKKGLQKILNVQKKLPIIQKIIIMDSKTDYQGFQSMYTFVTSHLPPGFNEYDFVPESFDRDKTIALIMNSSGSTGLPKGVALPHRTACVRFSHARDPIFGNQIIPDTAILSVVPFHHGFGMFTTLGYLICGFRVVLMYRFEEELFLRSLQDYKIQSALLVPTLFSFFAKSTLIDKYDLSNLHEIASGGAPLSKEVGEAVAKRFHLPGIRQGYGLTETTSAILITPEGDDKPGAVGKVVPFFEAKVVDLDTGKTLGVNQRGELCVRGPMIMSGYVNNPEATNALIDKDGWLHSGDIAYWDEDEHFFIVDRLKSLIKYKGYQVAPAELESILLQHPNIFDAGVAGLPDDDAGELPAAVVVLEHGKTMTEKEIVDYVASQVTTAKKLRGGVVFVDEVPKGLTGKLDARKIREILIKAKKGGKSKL
#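 System: Luciferase/luciferin detection reagent, cell-free biochemical luciferase assay | Medium: PBS buffer for ATP | Dosing: Test compounds dosed from 2 mM stocks in 100% DMSO | Timing: 10 min at ambient temperature | Signal: Luminescence measurement of luciferase light output | Evaluation: Luciferase activation, seen as luminescence increase over controls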
# C8 TRAIL sens – viability loss with TRAIL in NB7+C8 cells, primary screen, TRAIL sensitizer project, cell-based, ATPlite luminescence; inhibition (viability loss, TRAIL sensitization), % at 10 µM; 360,000 tested, 1% active;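 active means compounds causing at least 50% loss of cell viability in the single-dose screen, relative to plate controls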
# PPC-1+TRAIL kill – compounds killing PPC-1 cancer cells with TRAIL present, primary screen, TRAIL potentiator project, ATPLite luminescence, uHTS | PPC-1 cells + TRAIL, ATPLite viability luminescence | cell killing (% activity), % at 4 µM or 5 µM | 220,000 tested, 0.41% active;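 active means cell killing above 50% in the first pass at 4 µM, then a duplicate retest at 5 µM averaging 50% or more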;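 further: plate controls were cells with TRAIL plus DMSO for no effect and medium-only wells lacking cells for full effect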
# FLuc inh counter – firefly luciferase enzyme inhibitors, primary screen, artefact control for luciferase-based inhibitor screens, biochemical, luminescence, ATPLite | 10 min | inhibition, % at 10 µM | 200,000 tested, 1.5% active | AID 1006, 2008;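 active means inhibition above about 50% when tested at 10 µM, limit read from the data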
# * hit, by the source's call; . = not tested or not shown. This is a sample that favours compounds with a hit; in the whole collection about 1.6% have one here.
SMILES,FLuc act counter,C8 TRAIL sens,PPC-1+TRAIL kill,FLuc inh counter
O=C(Nc1ccc2c(c1)C(N1CCOCC1)c1ccccc1-2)C(F)(F)F (configuration not stated),.,1.8,.,.
Cc1nn(-c2ccccc2)c(Cl)c1/C=N/Nc1nc2ccccc2[nH]1,0.4,35.4,30.2,64.9*
COc1ccc(/C=N/Nc2cc(N(C)C)nc(N(C)C)n2)cc1,1,27.6,2.2,-2.4
COC(=O)c1cccc(NS(=O)(=O)c2cccs2)c1C,1.1,-6.1,21.7,-8.4
O=C(Nc1ccc(N2CCOCC2)cc1)c1csc(COCCO)n1,.,54.6*,.,.
NC(=S)n1[nH]c(-c2ccc([N+](=O)[O-])cc2)c(N=Nc2ccc(Cl)cc2)c1=O,1,58.9*,26.4,2.7
O=C(CN1C(=O)/C(=C/c2ccc(Cl)cc2)SC1=S)NC1C=CS(=O)(=O)C1 (configuration not stated),.,-8.2,.,.
Cc1ccc(C)c(C(=O)COC(=O)c2cccc(N3C(=O)c4c(C)nc5ccccc5c4C3=O)c2)c1,0.4,56.7*,64.6*,60.4*
C#Cc1ccc([C@H]2C=C(C(=O)Nc3ccccc3)O[C@@H](OCc3ccc(CO)cc3)C2)cc1,.,88.6*,13.4,.
O=C(N/N=C/c1ccco1)c1ccccn1,0.7,15.2,2.9,25.6
O=c1c2ccccc2oc2cc(-c3ccc4[nH]ccc4c3)ccc12,.,13.0,.,.
c1ccc(-c2noc(-c3ccc4ccccc4c3)n2)cc1,0.3,54.9*,21.8,68.5*
CC(C)C(=O)Nc1c(-c2ccccc2)c(=O)c2ccccc2n1C,.,3.0,-11.7,.
C=C1CC(Cn2cc(Br)c(=O)[nH]c2=O)(c2ccc(-c3ccccc3)cc2)OC1=O (configuration not stated),.,94.2*,.,.
CC(C)c1ccc(/C=C2\SC(=O)N(CC(=O)NC3C=CS(=O)(=O)C3)C2=O)cc1 (configuration not stated),.,53.9*,.,.
O=C(CN1CC(c2ccccc2)CC1=O)N/N=C/c1cc(Br)ccc1O (configuration not stated),1,52.0*,33.9,-3.6
Cc1cc2[nH]c3c4ccccc4nc(C)c3c2cc1C,.,82.7*,.,.
COc1ccc(N2CCN(C(=O)CNC(=O)c3nn(-c4ccc(OC)cc4)c(=O)c4ccccc34)CC2)cc1,.,1.7,.,.
Cc1onc(-c2ccccc2Cl)c1C(=O)N[C@@H](C)c1ccccc1,.,2.3,.,.
O=C(NNC(=O)c1cc(OCC(F)(F)F)ccc1OCC(F)(F)F)c1cccc(C(F)(F)F)c1,1.1,52.3*,-13.5,-6.4
CC(C)N(C)c1ncnc2c1ncn2[C@H]1CN(Cc2ccc(F)cc2)C[C@@H](CO)O1,.,-13.9,.,.
Cc1ccc(-c2cc(C(=O)NCc3ccccn3)c3ccccc3n2)cc1C,0.5,40.9,28.4,52.2*
O=C(Nc1ccc(N2CCN(Cc3ccccc3F)CC2)cc1)c1ccc([N+](=O)[O-])o1,.,88.7*,.,.
c1cncc(-c2csc(-c3cccnc3)n2)c1,.,2.5,.,.
CC(=O)Nc1ccc(N=Cc2c(O)c3ccccc3oc2=O)cc1,.,-1.2,.,.
SMILES,FLuc act counter,C8 TRAIL sens,PPC-1+TRAIL kill,FLuc inh counter
Clc1ccccc1-c1nc(-c2cccnc2)no1,0.3,34.4,23.5,73.5*
CN(c1ccccc1)S(=O)(=O)c1ccc(-c2ccccc2)cc1,.,5.5,.,.
CCOc1cc(C2NN=C(c3ccc(C)cc3)S2)ccc1O (configuration not stated),0.8,38.8,18.1,21.1
Cc1ccccc1Nc1nnc(SCC(=O)N(C)C2CCS(=O)(=O)C2)s1 (configuration not stated),1,-16.4,13.2,-3.1
CCOc1ccc(N2CC(C(=O)OCC(=O)c3ccc(OC)cc3)CC2=O)cc1 (configuration not stated),.,0.7,.,.
Clc1cccc(Cl)c1/C=C/c1nc2ccccc2[nH]1,0.2,67.8*,47.4,82.1*
COc1ccc2cc(-c3cc(C(=O)OCC(=O)Nc4c(C)n(C)n(-c5ccccc5)c4=O)c4ccccc4n3)ccc2c1,0.1,96.9*,92.4*,94.3*
CCC(C)n1c(/C=C/c2ccccc2)nc2ccccc21 (configuration not stated),0.6,11.1,11.8,35.5
CN1CCc2nc(NC(=O)c3cccc(S(=O)(=O)N4CCc5ccccc54)c3)sc2C1,1,2.3,2.6,1.1
CCOC(=O)c1nnn2c1nc(Nc1cccc(C(F)(F)F)c1)c1ccccc12,.,59.3*,18.5,.
COc1ccc(C(CCc2cc(OC)c(OC)c(OC)c2)NC(C)=O)cc1 (configuration not stated),.,-12.7,.,.
CCOc1ccc(/C=C2\SC(=S)N(CCC(=O)N(CCO)c3ccccc3)C2=O)cc1,.,34.2,.,.
C=CCOc1ccccc1CNc1cccc(F)c1,1.1,-15.8,-12.5,-7.4
O=C(NC(=S)Nc1nc2ccccc2s1)c1ccco1,0.2,76.8*,10.8,79.6*
O=C1CN(c2nc(-c3cccnc3)nc3sc4c(c23)CCCC4)CCN1,1,19.4,14.1,2.9
NSc1nc(N)c2nc(-c3ccccc3)c(-c3ccccc3)nc2n1,1,-2.8,11.5,-2.0
